# Measurements as given in the RNAGym collection of RNA variant scans (doi:10.1126/science.aae0568).
# This sample holds only a part of the variants without activity.
# B1: tRNA (parent)
# chain: GUUCCGUUGGCGUAAUGGUAACGCGUCUCCCUCCUAAGGAGAAGACUGCGGGUUCGAGUCCCGUACGGAACG
# Variants of: B1
# Experiment: yeast fitness relative to wild type (ratio to wild type); higher = fitter; tRNA-Arg(CCU), competitive growth, 37 C, YPD
# In short: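 The tRNA-Arg(CCU) gene variants were made by chemical synthesis with a 3% per-site mutation rate at 69 sites and inserted at the native genomic locus of Saccharomyces cerevisiae. After pooling, the strains were competed in YPD at 37°C for 24 hours in six parallel replicates. Gene amplicons from the start population and each end population were read by 100-nucleotide paired-end sequencing, and Darwinian fitness relative to wild type was taken from genotype frequency changes. Genotypes needed ≥ 100 starting reads, and estimates < 0.5 were set to 0.5.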
row,Variant,yeast fitness
1,A14U U16G U19A A42G G52A,≤ 0.5
2,A14U U26A G58C,≤ 0.5
3,A14U C31U C34A A45U C49U,≤ 0.5
4,A15C G39A U64C A65G,≤ 0.5
5,A15U C22G A37G C55G C60G,≤ 0.5
6,A14U C24G U54G,≤ 0.5
7,A15U C22G C31U G50A,≤ 0.5
8,A15C C24U C66U,≤ 0.5
9,A15U A20C C46G G50C C61G,0.604
10,A15G U35C A36G A37G C61G G67C,≤ 0.5
11,A14U C34G C66U,≤ 0.5
12,A15U C29A C34G U59A A69C,≤ 0.5
13,A15U C24U G25C A37U A40C U53C G58C,≤ 0.5
14,A15U C24A G25A U47C G52C C61G,≤ 0.5
15,A15C U26A C31G U32A G63A,≤ 0.5
16,A14U G17A A43C C46U,≤ 0.5
17,A14U C30A,0.565
18,A14U C30U,0.558
19,A14U U16G U19A A42G,0.512
20,A15U A36C A40U G58C G67C,≤ 0.5
21,A15C G17C,0.62
22,A15C G23C C60U,≤ 0.5
23,A15G G58A G68C,0.596
24,A15G A36G G56U C62U,≤ 0.5

row,Variant,yeast fitness
1,A15C G17A A57C,0.527
2,A15G G56A C62U A70C,0.543
3,A14U U35A G52A C61G C66A,≤ 0.5
4,A15C U47A G52C,0.539
5,A15G U35A G48A A57G C62G,≤ 0.5
6,A14U C27U C55G,0.517
7,A15C G50A C55U C61G,0.804
8,A15C U28A C34G A43U G68C,≤ 0.5
9,A15G C29G C33A G67A,0.569
10,A15U A20C A43C G51A G56C,≤ 0.5
11,A15U A42C G48A G50C,≤ 0.5
12,A15G C30A G48C,≤ 0.5
13,A15G G23A C60U,≤ 0.5
14,A15C U28C G48C,≤ 0.5
15,A15G G18A U54A,≤ 0.5
16,A15G A20C C62G,0.731
17,A14U C46U G48C G63A G68A,≤ 0.5
18,A15C G18A C24G C55A,≤ 0.5
19,A15C U35C U47C,≤ 0.5
20,A14U C30U C55G,≤ 0.5
21,A15G C31G G44C C46G,0.647
22,A14U U16A C22U C24A G67A A69C,0.67
23,A15G C22G,0.893
24,A15U A40C C49U,0.528

row,Variant,yeast fitness
1,A15U A65C G67A,≤ 0.5
2,A15C C22A C31A G38C G58C,0.542
3,A15G U35G A43G C66U,≤ 0.5
4,A15C G25A A65C,0.711
5,A15C C22A G25C U28A A36U A57C A65C G68C,0.568
6,A15C A21U C62U,0.53
7,A14U G23U C61G,≤ 0.5
8,A15C A43G C46A G68A,≤ 0.5
9,A14U G41C,0.565
10,A15C G39A A57G C66U,≤ 0.5
11,A15G G58A C62U A69C,0.685
12,A15C U47A,1.09
13,A15G A20U G68A,0.545
14,A15C A21G C22U C49U U53C,≤ 0.5
15,A15U C22G G52A A65U,≤ 0.5
16,A15C G50A C60G U64G,≤ 0.5
17,A15G U26A C66A,≤ 0.5
18,A15G A43U C60G,≤ 0.5
19,A15G C33U G50A,≤ 0.5
20,A15G A21C,0.709
21,A15G G18A A69U,0.648
22,A15C C31G A40U,0.624
23,A15G G17A U19A U32G,≤ 0.5
24,A14U U16A C27G A40U A57U C66A,≤ 0.5

row,Variant,yeast fitness
1,A15G C24A U64C,≤ 0.5
2,A15U A57G,0.927
3,A15U A57C,0.637
4,A15C C27U U28A A40U,≤ 0.5
5,A15C U28C G48C G68U A69U,≤ 0.5
6,A15C A36U,0.633
7,A14U U19A A21C G48C G63A A70G,≤ 0.5
8,A15C C34G A37U C46G A69U,≤ 0.5
9,A15C A20G A21U C66G,≤ 0.5
10,A15G C30A C62G,0.634
11,A14U G52A G68C,≤ 0.5
12,A15C C22G A43C G52C,≤ 0.5
13,A15U A57U A65C,0.586
14,A14U U47A A69G,0.66
15,A15G A36C,0.515
16,A14U C49U,0.629
17,A15G C29G C31G A37C C66A,≤ 0.5
18,A15G A40U,0.767
19,A15U C24A G25A U47C G52C A65U,≤ 0.5
20,A15G C30G A42C A43C C46G A65C,≤ 0.5
21,A14U U19A A21C G48C A70G,0.505
22,A15C C31A U35C A45U,≤ 0.5
23,A15G G17A G48A,0.681
24,A15U C24U C27U,≤ 0.5

row,Variant,yeast fitness
1,A15G G48A C62U,1.03
2,A14U U28A U59C C60G,≤ 0.5
3,A15G C24A C66U,≤ 0.5
4,A15C C27U C30U U32G U35A A37C A57U,≤ 0.5
5,A15G C24A C34G A65U,≤ 0.5
6,A15C U47G G52C,≤ 0.5
7,A15C G18A U19G G58C,≤ 0.5
8,A15U A69C,0.77
9,A15C C24A U53C,≤ 0.5
10,A15C U59A C61A,0.698
11,A15G C46G C61G A65G,0.756
12,A14U U59A,0.583
13,A15C A36U C46G G56A C60A C62G C66A,≤ 0.5
14,A15C G25C C29U U35C A43U G67C,≤ 0.5
15,A14U C31A C46U G48A C49U,≤ 0.5
16,A15C G44A U53C U64C,≤ 0.5
17,A15C C22A,0.697
18,A15U A43U C62U,0.611
19,A15C A20G A70C,0.6
20,A14U C62U C66G,≤ 0.5
21,A15G A57U A65U,≤ 0.5
22,A15G C30G C31A C66U,≤ 0.5
23,A15C U28A C34G A43U G63U U64C,≤ 0.5
24,A14U C62G,0.692

row,Variant,yeast fitness
1,A15G C29A U47G U54A G58A,≤ 0.5
2,A15U A20G C30A G63C,≤ 0.5
3,A15G A36U U59A,≤ 0.5
4,A15C C55A,0.562
5,A15C C29U G39C A42U G48C G50U G51C A65U,≤ 0.5
6,A15G G41A,0.854
7,A15U C22G U32A C66A,≤ 0.5
8,A15U A40G G52C C62G,≤ 0.5
9,A15G C49A G56A,0.506
10,A14U C30A A43U C49U,0.545
11,A15G C33U A40G G51C A57U,≤ 0.5
12,A15C C27U C62U,≤ 0.5
13,A15G A20C C34U U59G,0.705
14,A15C U16A A21G U26A C30U,≤ 0.5
15,A15G A42U A57C,0.532
16,A15C G52A A57U C60U A65G G68A,≤ 0.5
17,A15C C33U A36U C66U,≤ 0.5
18,A15C C31A U59C G63A A69G,≤ 0.5
19,A15G G67A A69C,0.767
20,A14U G17C C30G G41C A42C U47C G50A C62A,≤ 0.5
21,A14U G18A,≤ 0.5
22,A15G U47C G68C,≤ 0.5
23,A15G A20C A43U U54A,≤ 0.5
24,A15G A36G A37G,0.624

row,Variant,yeast fitness
1,A15C C49G C62U,0.636
2,A15C A36U A42G U59C C60A,≤ 0.5
3,A14U G25A C30G C62G,≤ 0.5
4,A15U A40U G52A G68A,0.596
5,A15G U35C,0.892
6,A15G C49G C55G,0.577
7,A14U G17C C24A C30G C62A A70U,≤ 0.5
8,A15G C24G C49U,0.541
9,A15G C29A G58C,0.503
10,A15C C46U G51A C66A,≤ 0.5
11,A15C U35A,0.599
12,A15C A36U A69U,0.509
13,A15G U16G G39A A45C C61A,≤ 0.5
14,A14U C30A A43U,≤ 0.5
15,A15C G39A G67A,≤ 0.5
16,A14U G23U G68C,0.514
17,A14U G18A C30A,≤ 0.5
18,A15G C34U A40U A69C,≤ 0.5
19,A15C G67C,0.684
20,A15G C31U C60U,0.543
21,A14U G25A U35A G39U A65G,≤ 0.5
22,A14U C49A G68A,≤ 0.5
23,A15G A42C C46A,≤ 0.5
